Converted amounts (≈) assume the structure as drawn. The source made the active and inactive calls. The calls are words filed in the database; no cut-off is given here.
Tests used:
[1] = tested on: Mycolicibacterium smegmatis; assay: Antibacterial activity against Mycobacterium smegmatis VKPM Ac-1339; format: functional
Summary of the method: (§1)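 Strains grown in modified Gause's nutrient medium N 2, inoculum 10⁶ cells/ml. Test compound dissolved in 50% aqueous methanol, added at ten volume percent of the medium. Growth controls: medium without additions, medium with solvent mixture, and clinical antibiotics (amikacin, ciprofloxacin, isoniazid, rifampicin, oxacillin, vancomycin).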

[2] = tested on: Mycolicibacterium smegmatis; assay: Antibacterial activity against Mycobacterium smegmatis mc2155; format: functional
Summary of the method: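 Strains were grown in modified Gause's nutrient medium N 2 at 10⁶ cells/ml. The compound was dissolved in 50% aqueous methanol and added at 10 volume percent of the medium. Controls were untreated cultures, medium with the solvent mixture, and clinical antibiotics.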

[3] = tested on: Bacillus subtilis; assay: Antibacterial activity against Bacillus subtilis ATCC 6633; format: functional; summary of the method: as §1
[4] = tested on: Staphylococcus aureus; assay: Antibacterial activity against Staphylococcus aureus FDA 209 P; format: functional; summary of the method: as §1
[5] = Cytotoxicity against human A549 cells by MTT assay; format: cell-based
Summary of the method: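 Adherent A549 cells passaged in DMEM with 10% fetal calf serum and 2 mM glutamine, at 37 °C, 5% CO2, 90% humidity. MTT test. CC50 is the concentration that inhibits culture growth by 50%.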

[6] = tested on: Micrococcus luteus; assay: Antibacterial activity against Micrococcus luteus NCTC 8340; format: functional; summary of the method: as §1
[7] = tested on: Leuconostoc mesenteroides; assay: Antibacterial activity against Leuconostoc mesenteroides VKPM B-4177; format: functional; summary of the method: as §1
[8] = tested on: Staphylococcus aureus; assay: Antibacterial activity against Staphylococcus aureus INA 00761; format: functional; summary of the method: as §1
[9] = Chemical stability of compound in pH 2.2 at 5 mg measured after 7 days by TLC analysis; format: physicochemical; conditions: pH 2.2, 168 h, time 7 day
Summary of the method: (§2)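 Compound incubated at 37 °C in 0.2 M glycine/HCl (pH 2.2), 0.1 M potassium phosphate (pH 7.5) or 0.2 M glycine/NaOH (pH 9.0). Followed for 24 h and up to over a week.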

[10] = Chemical stability of compound in pH 7.5 at 5 mg measured after 7 days by TLC analysis; format: physicochemical; conditions: pH 7.5, 168 h, time 7 day; summary of the method: as §2
[11] = Metabolic stability in human serum assessed as half life at 100 mM measured for 24 hrs by HPLC/TLC analysis; format: ADME, cell-free
[12] = Aqueous solubility of compound; format: physicochemical; conditions: buffer
[13] = Chemical stability of compound in pH 9 at 5 mg measured after 24 hrs by TLC analysis; format: physicochemical; conditions: pH 9, 24 h; summary of the method: as §2
[14] = tested on: Aspergillus versicolor; assay: Antifungal activity against Aspergillus versicolor SRX7729174 STG-25G assessed as reduction in fungal growth at 0.1 to 3.5 mM measured for 24 days by drop dilution assay relative to control; format: functional; conditions: dose 0.1-3.5 mM, time 24.0 day
Summary of the method: (§3)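 Drop-dilution method. Suspension plated on CDA with or without compound (screening range 0.1–3.5 mM); 5-fluorocytosine positive control. Incubated at 26 °C. Inhibition % = (Dc−Dt)/Dc × 100 from colony diameters; triplicate, repeated at least twice.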

[15] = tested on: Cladosporium halotolerans; assay: Antifungal activity against Cladosporium-halotolerans SRX7729178 STG-52B assessed as reduction in fungal growth at 0.1 to 3.5 mM measured for 24 days by drop dilution assay relative to control; format: functional; conditions: dose 0.1-3.5 mM, time 24.0 day; summary of the method: as §3
[16] = tested on: Alternaria chartarum; assay: Antifungal activity against Ulocladium chartarum SRX7729176 STG-36 assessed as reduction in fungal growth at 0.1 to 3.5 mM measured for 24 days by drop dilution assay relative to control; format: functional; conditions: dose 0.1-3.5 mM, time 24.0 day; summary of the method: as §3
[17] = tested on: Cladosporium parahalotolerans; assay: Antifungal activity against Cladosporium-parahalotolerans SRX7729188 STG-93B assessed as reduction in fungal growth at 0.1 to 3.5 mM measured for 24 days by drop dilution assay relative to control; format: functional; conditions: dose 0.1-3.5 mM, time 24.0 day; summary of the method: as §3
[18] = tested on: Aspergillus; assay: Antifungal activity against Aspergillus SRX7729186 STG-93W assessed as reduction in fungal growth at 0.1 to 3.5 mM measured for 24 days by drop dilution assay relative to control; format: functional; conditions: dose 0.1-3.5 mM, time 24.0 day; summary of the method: as §3
[19] = tested on: Aspergillus versicolor; assay: Antifungal activity against Aspergillus versicolor SRX7729182 STG-25G assessed as reduction in fungal growth at 0.1 to 3.5 mM measured for 24 days by drop dilution assay relative to control; format: functional; conditions: dose 0.1-3.5 mM, time 24.0 day; summary of the method: as §3
[20] = tested on: Aspergillus amoenus; assay: Antifungal activity against Aspergillus-amoenus SRX7729194 STG-106 assessed as reduction in fungal growth at 0.1 to 3.5 mM measured for 24 days by drop dilution assay relative to control; format: functional; conditions: dose 0.1-3.5 mM, time 24.0 day; summary of the method: as §3
[21] = tested on: Aspergillus creber; assay: Antifungal activity against Aspergillus-creber SRX7729180 STG-57 assessed as reduction in fungal growth at 0.1 to 3.5 mM measured for 24 days by drop dilution assay relative to control; format: functional; conditions: dose 0.1-3.5 mM, time 24.0 day; summary of the method: as §3
[22] = tested on: Simplicillium lamellicola; assay: Antifungal activity against Simplicilium-lamellicola SRX772919 STG-96 assessed as reduction in fungal growth at 0.1 to 3.5 mM measured for 24 days by drop dilution assay relative to control; format: functional; conditions: dose 0.1-3.5 mM, time 24.0 day; summary of the method: as §3
[23] = tested on: Microascus paisii; assay: Antifungal activity against Microascus-paisii SRX7729192 STG-103 assessed as reduction in fungal growth at 0.1 to 3.5 mM measured for 24 days by drop dilution assay relative to control; format: functional; conditions: dose 0.1-3.5 mM, time 24.0 day; summary of the method: as §3

## NNC(=O)c1ccncc1 [ISONIAZID]
[1]
  MIC: 2 µM (≈ 0.274 µg/mL)
[2]
  MIC: 29 µM (≈ 3.98 µg/mL)

## Cc1cn([C@H]2C[C@H](O)[C@@H](CO)O2)c(=O)nc1NCCc1ccccc1
[1]
  MIC: > 200 µM
[2]
  MIC: > 200 µM
[3]
  MIC: > 200 µM
[4]
  MIC: > 200 µM
[5]
  CC50: 90 µM
[6]
  MIC: > 200 µM
[7]
  MIC: > 200 µM
[8]
  MIC: > 200 µM

## CCCCCCCCCCCCNc1nc(=O)n([C@H]2C[C@H](OC(=O)OCCOCCOCCO)[C@@H](CO)O2)cc1C
[1]
  MIC: 68 µM (≈ 39.8 µg/mL)
[9]
  Stabilty: Stable
[2]
  MIC: 68 µM (≈ 39.8 µg/mL)
[10]
  Stabilty: Stable
[11]
  half-life: ≥ 24 h
[3]
  MIC: 68 µM (≈ 39.8 µg/mL)
[4]
  MIC: 50 µM (≈ 29.3 µg/mL)
[5]
  CC50: 90 µM
[6]
  MIC: 50 µM (≈ 29.3 µg/mL)
[12]
  solubility: Soluble
[7]
  MIC: 68 µM (≈ 39.8 µg/mL)
[8]
  MIC: 50 µM (≈ 29.3 µg/mL)
[13]
  Stabilty: Stable

## Cc1onc(-c2ccccc2)c1C(=O)N[C@@H]1C(=O)N2[C@@H]1SC(C)(C)[C@@H]2C(=O)O [OXACILLIN]
[4]
  MIC: 2.5 µM (≈ 1 µg/mL)
[8]
  MIC: 80 µM (≈ 32.1 µg/mL)

## O=C(O)c1cn(C2CC2)c2cc(N3CCNCC3)c(F)cc2c1=O [CIPROFLOXACIN]
[1]
  MIC: 12 µM (≈ 3.98 µg/mL)
[2]
  MIC: 15 µM (≈ 4.97 µg/mL)
[4]
  MIC: 3 µM (≈ 0.994 µg/mL)
[8]
  MIC: 12 µM (≈ 3.98 µg/mL)

## NCC[C@H](O)C(=O)N[C@@H]1C[C@H](N)[C@@H](O[C@H]2O[C@H](CN)[C@@H](O)[C@H](O)[C@H]2O)[C@H](O)[C@H]1O[C@H]1O[C@H](CO)[C@@H](O)[C@H](N)[C@H]1O [AMIKACIN]
[1]
  MIC: 29 µM (≈ 17 µg/mL)
[2]
  MIC: 50 µM (≈ 29.3 µg/mL)
[3]
  MIC: 7 µM (≈ 4.1 µg/mL)
[4]
  MIC: 3.4 µM (≈ 1.99 µg/mL)
[6]
  MIC: 1 µM (≈ 0.586 µg/mL)
[8]
  MIC: 5 µM (≈ 2.93 µg/mL)

## CCCCCCCCNc1ccn([C@@H]2O[C@H](CO)[C@@H](O)[C@H]2O)c(=O)n1
[1]
  MIC: > 200 µM
[2]
  MIC: > 200 µM
[3]
  MIC: > 200 µM
[4]
  MIC: > 200 µM
[5]
  CC50: 90 µM
[6]
  MIC: > 200 µM
[7]
  MIC: > 200 µM
[8]
  MIC: > 200 µM

## CO[C@H]1/C=C/O[C@@]2(C)Oc3c(C)c(O)c4c(O)c(c(/C=N/N5CCN(C)CC5)c(O)c4c3C2=O)NC(=O)/C(C)=C\C=C\[C@H](C)[C@H](O)[C@@H](C)[C@@H](O)[C@@H](C)[C@H](OC(C)=O)[C@@H]1C [RIFAMPIN]
[1]
  MIC: 10 µM (≈ 8.23 µg/mL)
[2]
  MIC: 5 µM (≈ 4.11 µg/mL)

## CCCCCCCCCCNc1nc(=O)n([C@H]2C[C@H](OC(=O)OCCOCCOCCO)[C@@H](CO)O2)cc1C
[14]
  inhibition: inactive
[15]
  inhibition: inactive
[1]
  MIC: 54 µM (≈ 30.1 µg/mL)
[9]
  Stabilty: Stable
[16]
  inhibition: inactive
[2]
  MIC: 54 µM (≈ 30.1 µg/mL)
[17]
  inhibition: inactive
[10]
  Stabilty: Stable
[18]
  inhibition: inactive
[19]
  inhibition: inactive
[11]
  half-life: ≥ 24 h
[3]
  MIC: 90 µM (≈ 50.2 µg/mL)
[4]
  MIC: 54 µM (≈ 30.1 µg/mL)
[20]
  inhibition: inactive
[5]
  CC50: 90 µM
[6]
  MIC: > 45 µM
[21]
  inhibition: inactive
[12]
  solubility: Soluble
[7]
  MIC: 90 µM (≈ 50.2 µg/mL)
[8]
  MIC: 54 µM (≈ 30.1 µg/mL)
[13]
  Stabilty: Stable

## Nc1nc(=O)[nH]cc1F
[14]
  inhibition: Active
[15]
  inhibition: Active
[22]
  inhibition: Active
[16]
  inhibition: Active
[17]
  inhibition: Active
[18]
  inhibition: Active
[19]
  inhibition: Active
[20]
  inhibition: Active
[21]
  inhibition: Active
[23]
  inhibition: Active

## O=c1nc(NCCCCc2ccccc2)ccn1[C@H]1C[C@H](O)[C@@H](CO)O1
[1]
  MIC: > 200 µM
[2]
  MIC: > 200 µM
[3]
  MIC: > 200 µM
[4]
  MIC: > 200 µM
[5]
  CC50: 90 µM
[6]
  MIC: > 200 µM
[7]
  MIC: > 200 µM
[8]
  MIC: > 200 µM

— ChEMBL document CHEMBL4732208, “Discovery of novel N-alkylcytidines as promising antimicrobial agents” (Eur J Med Chem, 2021)
